Reference: ChEMBL document CHEMBL5252608, “Eremoxylarins D-J, Antibacterial Eremophilane Sesquiterpenes Discovered from an Endolichenic Strain of Xylaria hypoxylon” (J Nat Prod, 2023)
The source made the active and inactive calls. The rule behind the calls is not given here.

Assays:
[1] = Selectivity index, ratio of CC50 for human Huh-7 cells to IC50 for antiviral activity against HCoV-229E harboring luciferase reporter gene infected in human Huh-7 cells; assay type: toxicity, cell-based; details: read-out: Ratio CC50/IC50
Method in brief: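 Huh-7 cells (6×10^4/well) seeded and held 16 h at 37 °C, 5% CO₂, then treated 24 h with increasing compound concentrations. MTS viability read as formazan absorbance at 490 nm; CC50 derived, 3 experiments. Ratio taken against IC50 from the luciferase-reporter HCoV-229E infection assay in Huh-7 cells (MOI 0.5, 1 h plus 6 h).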

Human coronavirus 229E [2] = experiment: Antiviral activity against HCoV-229E harboring luciferase reporter gene infected in human Huh-7 cells expressing TMPRSS2 assessed as reduction in viral replication pre-incubated for 1 hrs followed by replacement with fresh media for 6 hrs by renilla luciferase based luminometer analysis; assay type: functional, organism-based; details: time 7.0 hrs
Method in brief: (§1)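 Huh-7 or Huh-7/TMPRSS2 cells in DMEM GlutaMAX-I with 10% FBS. Inoculated with luciferase-reporter HCoV-229E at MOI 0.5 for 1 h at 37 °C with compound at increasing concentrations (highest 50 μM). Virus then replaced by compound-containing medium for 6 h. Lysed for Renilla luciferase luminescence, normalised to DMSO control. Triplicate measures, 3 independent experiments, mean ± SEM.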

Human coronavirus 229E [3] = experiment: Antiviral activity against HCoV-229E harboring luciferase reporter gene infected in human Huh-7 cells assessed as reduction in viral replication pre-incubated for 1 hrs followed by replacement with fresh media for 6 hrs by renilla luciferase based luminometer analysis; assay type: functional, organism-based; method in brief: as §1
Human coronavirus 229E [4] = experiment: Antiviral activity against HCoV-229E harboring luciferase reporter gene infected in human Huh-7 cells expressing TMPRSS2 assessed as reduction in viral replication upto 50 uM pre-incubated for 1 hrs followed by replacement with fresh media for 6 hrs by renilla luciferase based luminometer analysis; assay type: functional, organism-based; details: time 7.0 hrs; method in brief: as §1
Human coronavirus 229E [5] = experiment: Antiviral activity against HCoV-229E harboring luciferase reporter gene infected in human Huh-7 cells assessed as reduction in viral replication upto 50 uM pre-incubated for 1 hrs followed by replacement with fresh media for 6 hrs by renilla luciferase based luminometer analysis; assay type: functional, organism-based; details: time 7.0 hrs; method in brief: as §1

Row | SMILES | selectivity ratio [1] | Activity (Human coronavirus 229E [2]) | IC50 (Human coronavirus 229E [3]) [µM] | Activity (Human coronavirus 229E [3]; time 7.0 hrs) | Activity (Human coronavirus 229E [4]) | Activity (Human coronavirus 229E [5])
1 | C=C(C=O)[C@H]1CC=C2[C@H](OC(=O)/C(C)=C/CCCCCCC)CC[C@H](C(=O)O)[C@@]2(C)C1 | 2.57 | Active | 18.1 | Active |  | 
2 | C=C(C=O)[C@H]1CC=C2[C@H](OC(=O)/C(C)=C/C=C/CCCCC)CC[C@H](C(=O)O)[C@@]2(C)C1 |  |  |  |  | inactive | inactive
